# Laboratory results taken from ChEMBL document CHEMBL2331439 (J Med Chem, 2013).
# Experiments:
# [1] = target: Inhibitor of nuclear factor kappa-B kinase subunit epsilon (Homo sapiens) (UniProt Q14164); test: Inhibition of recombinant IKBKE (unknown origin) at 5 uM by FRET-based Z'-LYTE assay
# Outline: (§1)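 Single-point panel screen at 5 μM in duplicate. ATP is at the apparent Km of each kinase, and the Z'-LYTE FRET peptide substrate is used. Each point has two control wells: a protease control for interference with development and a fluorescence control for interference with the FRET read-out. Values above 100% are treated as maximal inhibition and values below 0% as none.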
# [2] = target: Tyrosine-protein kinase SYK (Homo sapiens) (UniProt P43405); test: Inhibition of recombinant SYK (unknown origin) at 5 uM by FRET-based Z'-LYTE assay
# Outline: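 Z'-LYTE FRET peptide (coumarin/fluorescein) phosphorylation was followed by protease development. Wells included a protease control for interference with development and a fluorescence control for interference with the FRET read. Values above 100% or below 0% were treated as maximal or no inhibition.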
# [3] = target: Mitogen-activated protein kinase kinase kinase kinase 4 (Homo sapiens) (UniProt O95819); test: Inhibition of recombinant MAP4K4 (unknown origin) at 5 uM by FRET-based Z'-LYTE assay; outline: as §1
# [4] = target: 3-phosphoinositide-dependent protein kinase 1 (Homo sapiens) (UniProt O15530); test: Inhibition of recombinant PDK1 (unknown origin) at 5 uM by FRET-based Z'-LYTE assay; outline: as §1
# [5] = target: Serine/threonine-protein kinase mTOR (Homo sapiens) (UniProt P42345); test: Inhibition of recombinant FRAP1 (unknown origin) at 5 uM by FRET-based Z'-LYTE assay; outline: as §1
# [6] = target: Insulin receptor (Homo sapiens) (UniProt P06213); test: Inhibition of recombinant INSR (unknown origin) at 5 uM by FRET-based Z'-LYTE assay; outline: as §1
# [7] = target: Activin receptor type-1B (Homo sapiens) (UniProt P36896); test: Inhibition of recombinant ACVR1B (unknown origin) at 5 uM by FRET-based Z'-LYTE assay; outline: as §1
# [8] = target: Mitogen-activated protein kinase 1 (Homo sapiens, UniProt P28482); test: Inhibition of recombinant ERK2 (unknown origin) by FRET-based Z'-LYTE assay
# [9] = target: Epidermal growth factor receptor (Homo sapiens) (UniProt P00533); test: Inhibition of recombinant EGFR (unknown origin) at 5 uM by FRET-based Z'-LYTE assay; outline: as §1
# [10] = target: Hepatocyte growth factor receptor (Homo sapiens) (UniProt P08581); test: Inhibition of recombinant MET (unknown origin) at 5 uM by FRET-based Z'-LYTE assay; outline: as §1
# [11] = target: Mitogen-activated protein kinase 14 (Homo sapiens, UniProt Q16539); test: Inhibition of recombinant MAPK14 (unknown origin) by FRET-based Z'-LYTE assay
# [12] = target: Receptor-type tyrosine-protein kinase FLT3 (Homo sapiens) (UniProt P36888); test: Inhibition of recombinant FLT3 (unknown origin) at 5 uM by FRET-based Z'-LYTE assay; outline: as §1
# 3-phosphoinositide-dependent protein kinase 1 (Homo sapiens), sequence (O15530 whole entry): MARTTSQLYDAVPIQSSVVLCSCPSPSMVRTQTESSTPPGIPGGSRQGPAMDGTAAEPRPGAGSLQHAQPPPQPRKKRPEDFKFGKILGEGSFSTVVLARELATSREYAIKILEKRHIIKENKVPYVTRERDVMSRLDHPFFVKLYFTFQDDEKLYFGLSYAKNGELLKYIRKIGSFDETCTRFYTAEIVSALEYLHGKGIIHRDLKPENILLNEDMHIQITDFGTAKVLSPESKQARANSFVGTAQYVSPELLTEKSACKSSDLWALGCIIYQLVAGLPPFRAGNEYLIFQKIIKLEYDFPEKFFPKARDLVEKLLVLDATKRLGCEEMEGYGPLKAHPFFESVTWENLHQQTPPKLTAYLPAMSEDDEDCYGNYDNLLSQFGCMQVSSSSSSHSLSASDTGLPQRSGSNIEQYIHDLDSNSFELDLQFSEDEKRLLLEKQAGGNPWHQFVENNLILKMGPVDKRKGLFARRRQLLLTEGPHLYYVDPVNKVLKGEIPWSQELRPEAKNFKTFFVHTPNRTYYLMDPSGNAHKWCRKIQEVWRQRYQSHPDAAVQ
# Epidermal growth factor receptor (Homo sapiens), sequence (P00533 whole entry): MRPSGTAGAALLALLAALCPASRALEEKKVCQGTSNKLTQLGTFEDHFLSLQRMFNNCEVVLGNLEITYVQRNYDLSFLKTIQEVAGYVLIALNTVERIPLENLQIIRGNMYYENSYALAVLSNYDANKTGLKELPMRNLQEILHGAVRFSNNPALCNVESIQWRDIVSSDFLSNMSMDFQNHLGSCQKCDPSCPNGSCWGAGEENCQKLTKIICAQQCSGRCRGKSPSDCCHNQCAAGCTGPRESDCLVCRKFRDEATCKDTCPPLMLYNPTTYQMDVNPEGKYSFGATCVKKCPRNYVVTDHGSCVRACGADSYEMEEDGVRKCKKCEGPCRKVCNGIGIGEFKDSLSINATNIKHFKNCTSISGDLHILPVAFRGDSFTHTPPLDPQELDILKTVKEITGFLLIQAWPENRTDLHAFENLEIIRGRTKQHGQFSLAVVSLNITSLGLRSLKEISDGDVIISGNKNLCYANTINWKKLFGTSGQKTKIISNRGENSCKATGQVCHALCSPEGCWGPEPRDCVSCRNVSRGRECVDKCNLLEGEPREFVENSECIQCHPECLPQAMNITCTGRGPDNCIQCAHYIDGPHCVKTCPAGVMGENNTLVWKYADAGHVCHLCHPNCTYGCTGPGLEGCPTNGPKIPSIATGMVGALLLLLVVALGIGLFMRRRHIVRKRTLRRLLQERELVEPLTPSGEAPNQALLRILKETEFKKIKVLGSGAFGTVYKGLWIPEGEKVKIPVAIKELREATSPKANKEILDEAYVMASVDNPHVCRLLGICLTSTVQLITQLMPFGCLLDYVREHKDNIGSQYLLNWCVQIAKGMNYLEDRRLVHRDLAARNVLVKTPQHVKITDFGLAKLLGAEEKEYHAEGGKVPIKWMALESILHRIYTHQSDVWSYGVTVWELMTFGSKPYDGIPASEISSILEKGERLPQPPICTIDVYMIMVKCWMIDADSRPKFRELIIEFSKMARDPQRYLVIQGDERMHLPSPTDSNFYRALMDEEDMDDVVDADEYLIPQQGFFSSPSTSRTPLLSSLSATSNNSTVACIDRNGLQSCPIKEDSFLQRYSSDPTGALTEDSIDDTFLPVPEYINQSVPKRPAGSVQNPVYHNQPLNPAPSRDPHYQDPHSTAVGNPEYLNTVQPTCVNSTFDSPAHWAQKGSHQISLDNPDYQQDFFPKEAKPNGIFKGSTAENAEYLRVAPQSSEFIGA
# Hepatocyte growth factor receptor (Homo sapiens), sequence (P08581 whole entry): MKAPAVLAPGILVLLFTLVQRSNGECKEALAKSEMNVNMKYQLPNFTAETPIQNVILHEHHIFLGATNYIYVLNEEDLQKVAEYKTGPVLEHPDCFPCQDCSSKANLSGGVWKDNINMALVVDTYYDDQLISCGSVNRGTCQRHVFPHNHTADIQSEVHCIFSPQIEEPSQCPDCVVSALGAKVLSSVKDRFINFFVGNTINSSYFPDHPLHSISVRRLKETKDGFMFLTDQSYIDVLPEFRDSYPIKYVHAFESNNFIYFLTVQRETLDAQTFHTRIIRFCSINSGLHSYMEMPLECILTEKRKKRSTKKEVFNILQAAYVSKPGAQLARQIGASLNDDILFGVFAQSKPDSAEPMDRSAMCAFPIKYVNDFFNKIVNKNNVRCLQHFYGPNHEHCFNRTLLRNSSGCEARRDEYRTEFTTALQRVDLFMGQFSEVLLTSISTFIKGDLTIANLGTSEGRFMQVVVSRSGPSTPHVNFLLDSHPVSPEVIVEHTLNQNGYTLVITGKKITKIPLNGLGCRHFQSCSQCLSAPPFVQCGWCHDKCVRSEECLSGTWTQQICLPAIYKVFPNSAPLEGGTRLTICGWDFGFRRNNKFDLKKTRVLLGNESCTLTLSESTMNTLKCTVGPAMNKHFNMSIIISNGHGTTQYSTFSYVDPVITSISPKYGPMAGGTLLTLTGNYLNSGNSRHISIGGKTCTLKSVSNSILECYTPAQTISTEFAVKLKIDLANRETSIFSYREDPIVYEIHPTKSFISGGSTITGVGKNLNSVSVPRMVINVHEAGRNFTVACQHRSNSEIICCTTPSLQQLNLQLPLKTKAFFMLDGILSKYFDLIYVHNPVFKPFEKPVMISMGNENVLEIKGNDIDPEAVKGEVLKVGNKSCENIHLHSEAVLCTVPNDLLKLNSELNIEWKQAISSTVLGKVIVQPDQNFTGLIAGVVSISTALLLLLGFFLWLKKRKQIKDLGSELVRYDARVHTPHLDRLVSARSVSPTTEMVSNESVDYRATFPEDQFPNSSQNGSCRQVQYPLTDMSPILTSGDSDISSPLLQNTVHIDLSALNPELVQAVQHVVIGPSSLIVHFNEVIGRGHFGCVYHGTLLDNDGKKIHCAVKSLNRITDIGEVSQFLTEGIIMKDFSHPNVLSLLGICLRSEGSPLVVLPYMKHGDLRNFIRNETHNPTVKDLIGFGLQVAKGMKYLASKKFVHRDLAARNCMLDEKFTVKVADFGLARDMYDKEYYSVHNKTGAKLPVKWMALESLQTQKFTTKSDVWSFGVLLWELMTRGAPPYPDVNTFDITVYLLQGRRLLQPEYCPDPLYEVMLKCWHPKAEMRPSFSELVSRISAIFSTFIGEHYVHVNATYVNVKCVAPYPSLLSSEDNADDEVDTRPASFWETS
# Insulin receptor (Homo sapiens), sequence (P06213 28-758 limits assumed): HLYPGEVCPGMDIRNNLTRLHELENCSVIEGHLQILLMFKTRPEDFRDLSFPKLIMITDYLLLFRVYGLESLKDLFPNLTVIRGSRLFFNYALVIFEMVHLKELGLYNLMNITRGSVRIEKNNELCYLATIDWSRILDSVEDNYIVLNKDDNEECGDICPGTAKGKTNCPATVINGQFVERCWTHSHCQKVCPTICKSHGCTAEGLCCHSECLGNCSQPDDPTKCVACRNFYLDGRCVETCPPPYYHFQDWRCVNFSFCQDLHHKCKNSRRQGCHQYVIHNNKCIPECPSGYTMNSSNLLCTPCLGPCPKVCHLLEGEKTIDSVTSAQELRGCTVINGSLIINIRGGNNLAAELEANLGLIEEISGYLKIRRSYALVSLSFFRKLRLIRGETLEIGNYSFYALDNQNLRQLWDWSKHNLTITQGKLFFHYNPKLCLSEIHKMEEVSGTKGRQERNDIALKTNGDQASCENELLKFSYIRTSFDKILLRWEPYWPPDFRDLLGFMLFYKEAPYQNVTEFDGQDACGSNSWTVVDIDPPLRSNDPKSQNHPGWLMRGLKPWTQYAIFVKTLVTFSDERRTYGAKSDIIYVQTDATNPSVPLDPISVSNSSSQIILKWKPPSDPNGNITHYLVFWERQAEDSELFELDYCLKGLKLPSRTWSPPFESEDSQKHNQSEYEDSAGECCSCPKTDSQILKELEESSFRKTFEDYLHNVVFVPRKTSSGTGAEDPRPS
# Insulin receptor (Homo sapiens), sequence (P06213 763-1382 limits assumed): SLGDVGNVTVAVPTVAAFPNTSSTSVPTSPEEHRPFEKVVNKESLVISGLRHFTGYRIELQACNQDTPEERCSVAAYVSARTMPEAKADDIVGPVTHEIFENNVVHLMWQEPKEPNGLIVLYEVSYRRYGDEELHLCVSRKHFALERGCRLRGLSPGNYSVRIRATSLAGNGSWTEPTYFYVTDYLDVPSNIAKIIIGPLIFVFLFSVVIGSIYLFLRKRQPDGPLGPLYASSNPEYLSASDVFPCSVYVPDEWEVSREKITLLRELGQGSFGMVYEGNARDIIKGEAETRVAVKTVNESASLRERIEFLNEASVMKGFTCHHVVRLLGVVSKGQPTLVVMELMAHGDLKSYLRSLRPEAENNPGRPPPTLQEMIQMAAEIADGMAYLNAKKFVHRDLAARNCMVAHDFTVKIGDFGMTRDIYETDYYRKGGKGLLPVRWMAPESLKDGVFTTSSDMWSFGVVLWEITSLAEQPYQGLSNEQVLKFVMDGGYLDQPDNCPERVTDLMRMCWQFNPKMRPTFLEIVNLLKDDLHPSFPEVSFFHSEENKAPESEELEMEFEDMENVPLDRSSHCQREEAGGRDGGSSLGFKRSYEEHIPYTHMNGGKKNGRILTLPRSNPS
# Mitogen-activated protein kinase 14, sequence (Q16539 whole entry): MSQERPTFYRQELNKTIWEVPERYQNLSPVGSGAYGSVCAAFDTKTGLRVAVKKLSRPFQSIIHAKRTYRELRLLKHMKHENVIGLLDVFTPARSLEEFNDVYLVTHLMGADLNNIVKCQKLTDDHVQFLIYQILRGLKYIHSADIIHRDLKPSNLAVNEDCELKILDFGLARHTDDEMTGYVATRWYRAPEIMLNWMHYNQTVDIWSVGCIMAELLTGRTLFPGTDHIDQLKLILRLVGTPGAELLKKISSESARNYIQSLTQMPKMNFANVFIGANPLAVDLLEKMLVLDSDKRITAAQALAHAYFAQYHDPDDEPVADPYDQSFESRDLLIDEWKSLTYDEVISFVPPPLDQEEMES
smiles,measurement,setting,value
O=C1/C(=C/c2ccccn2)CNC/C1=C\c1ccccn1,inhibition,[1],15%
same,inhibition,[2],45%
same,inhibition,[3],72%
same,inhibition,[4],54%
same,inhibition,[5],-5%
same,inhibition,[6],15%
same,inhibition,[7],1%
same,IC50,[8],4 µM
same,inhibition,[9],-9%
same,inhibition,[10],75%
same,IC50,[11],35 µM
same,inhibition,[12],69%
